HSV replic up – enhancers of HSV replication in host cells, fold increase, host cell viability; HSV replication augmentation in cells; maximum fold increase; 220,000 tested, 0.005% active; AID 1956, 2009; in the data active means maximum fold increase above about 1.5; inconclusive means no clear call, values can overlap the other calls; tested in PC3 cells
INS promoter inh – inhibitors of insulin promoter-driven GFP, primary screen, imaging, TRM-6 cells (human fetal islet line), eGFP reporter, cell count | AID 1273, 2008 | inhibition, % at 2 µM | 130,000 tested, 0.9% active | reporter expression induced with tamoxifen;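 active means inhibition above the mean plus 3 SD, with well images judged a real hit on visual review, cut at about 60% in these data, passing the limit was not always enough; inconclusive means inhibition over the cutoff but images rejected on review; inactive means inhibition not above the cutoff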
Dynein cargo inh – inhibitors of GR-EGFP nuclear translocation, primary screen, dynein cargo transport inhibitor project, imaging, high-content, 3617.4 mouse cells; test concentration mostly 20 µM; stimulated with dexamethasone, 1 µM; active compounds read low; z-score, hits read low; 220,000 tested, 0.47% active;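 active means plate z-score of nuclear minus cytoplasmic receptor signal below a set negative limit, without overly bright fluorescence or cell loss, cut at about -3.5 in these data, passing the limit was not always enough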;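 further: z-score of nuclear minus cytoplasmic ring GR-EGFP intensity difference per well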
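Buffer or medium – tet-free medium with charcoal-stripped serum · Signal – automated 10x imaging of fixed Hoechst-stained cells · Also added – dexamethasone agonist, 1.0 µM final, for 30 min · Incubation – induction 48 h, compound 1 h, agonist 30 min · Read-out – GR-EGFP nuclear translocation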
Ins promoter up – insulin promoter activators in MIN6 cells, imaging, high-content screening, mouse beta cells; MIN6 insulin promoter-GFP reporter; active compounds read high; z-score at 5 µM; 190,000 tested, 0.3% active;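 active means z-score above 3 at 5 µM with at least 500 cells counted in the well; inconclusive means wells under 500 cells, flagged as cytotoxic or low count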
Autophagy HCS – autophagy modulators in MEF cells, primary screen, imaging, high-content, MEF GFP-LC3; MEF GFP-LC3 puncta imaging; test concentration mostly 10 µM; calls only at 10 µM (by protocol); 190,000 tested, 0.98% active;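 active means percentage of spot-positive cells more than 3 SD above its plate mean, without a fluorescence outlier flag or 80% toxicity; inconclusive means no clear call, values can overlap the other calls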;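 further: spot-positive cell cutoff set from DMSO-treated cells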
Furin inhibitor – human furin inhibitors, primary screen, biochemical, fluorescence intensity. 220,000 tested, 0.061% active. purified furin, fluorogenic substrate cleavage. AID 463115, 2010. P09958. inhibition, % at 20 µM or 30 µM; in the data active means inhibition above about 25%
Target sequence (P09958 108-714 limits assumed): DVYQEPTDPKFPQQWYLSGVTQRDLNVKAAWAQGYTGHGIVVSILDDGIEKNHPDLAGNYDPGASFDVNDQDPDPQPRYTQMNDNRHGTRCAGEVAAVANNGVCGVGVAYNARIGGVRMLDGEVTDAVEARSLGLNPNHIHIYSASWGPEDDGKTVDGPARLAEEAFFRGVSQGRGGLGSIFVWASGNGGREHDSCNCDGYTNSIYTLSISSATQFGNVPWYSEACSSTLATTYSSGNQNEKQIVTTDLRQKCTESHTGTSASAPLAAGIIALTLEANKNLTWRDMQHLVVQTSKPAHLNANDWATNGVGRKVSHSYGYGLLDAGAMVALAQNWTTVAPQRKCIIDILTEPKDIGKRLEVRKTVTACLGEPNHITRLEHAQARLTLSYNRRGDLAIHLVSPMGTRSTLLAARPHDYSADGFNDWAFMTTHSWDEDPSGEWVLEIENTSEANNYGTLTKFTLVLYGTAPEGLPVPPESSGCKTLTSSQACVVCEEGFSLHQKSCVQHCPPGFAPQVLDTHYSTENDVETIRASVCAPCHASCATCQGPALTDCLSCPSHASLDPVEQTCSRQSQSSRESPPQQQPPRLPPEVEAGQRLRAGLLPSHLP
Numbers without * were called inactive; i = inactive; ? = inconclusive; / = not tested or not shown; + = active, no number. Rows were chosen to be rich in hits. Some 2% of all compounds tested hit in one or more screens of this group.

SMILES | HSV replic up | INS promoter inh | Dynein cargo inh | Ins promoter up | Autophagy HCS | Furin inhibitor
OC1(c2cn(Cc3ccccc3)nn2)CCCCC1 | i | / | -0.185 | 5.88* | i | -17.5
CCCC(C(=O)NCc1ccccc1)N(C(=O)Cn1nnc(-c2cccs2)n1)c1ccc2c(c1)OCCO2 (stereo not given) | i | 62.5 | -0.0576 | -0.65 | + | -17.7
Cc1cc(C(=O)NCc2ccccc2)c(=O)[nH]c1C | i | 72.7* | 0.172 | 0.25 | i | -55.6
FC(F)(F)c1nc2ccccc2[nH]1 | i | / | 0.468 | -0.19 | / | -25.1
CC(=O)Nc1ccc(S(=O)(=O)N(CC(=O)Nc2cc(C)on2)Cc2ccc(F)cc2)cc1 | i | / | 0.0146 | -0.1 | / | -10.3
O=C(CN1C(=O)C2CC=CCC2C1=O)Nc1ccc(S(=O)(=O)N2CCOCC2)cc1 (stereo not given) | i | 72.7* | 1.2 | 0.01 | i | -12.4
Nc1nc(SCC(=O)NCc2ccc3c(c2)OCO3)n[nH]1 | i | 65.0* | -0.83 | 0.02 | i | 9.3
COc1ccc(C)cc1NC(=O)COC(C)=O | i | -15.2 | -0.392 | 3.48* | i | -16.7
N#Cc1cccc(NC(=O)CSc2ccccc2)c1 | i | 9.1 | -0.233 | -0.19 | i | -12.2
CC(C)c1ccc(NC(=O)Cn2c(=O)oc3cccnc32)cc1 | i | / | 0.822 | -0.19 | / | -23.1
COc1ccc(CNC(=O)/C=C/c2ccco2)cc1OC | i | 71.4* | 2.93 | / | i | 8.7
CCN(CC)C(=O)Nc1ccc(C(=O)OC)cc1 | i | 83.3* | -0.542 | / | i | -12.5
CCc1ccc(NC(=O)C(CC)Sc2nc3cc4c(cc3c(=O)n2Cc2ccco2)OCO4)cc1 (stereo not given) | i | 23.3 | -0.446 | -0.47 | + | -15.5
Cc1ccc(S(=O)(=O)Nc2cccc3cccnc23)cc1 | i | 12.3 | 0.466 | -0.14 | + | -15.7
CC(=O)N1CC2([N+](=O)[O-])CN(C(C)=O)CC([N+](=O)[O-])(C1)C2(C)C | i | 27.8 | 0.138 | 0.12 | i | -17.3
COc1ccccc1-n1nnnc1SCC(=O)NC1CCCC1 | i | 30.0 | 0.124 | 0.28 | i | 9.2
CCCCCCNC(=O)C(C#N)c1nc2ccccc2nc1N1CCCC1 (stereo not given) | i | / | 0.9 | -0.15 | + | 10.2
COc1cccc2sc(Nc3nnc(-c4cccs4)o3)nc12 | i | / | 1.03 | -0.26 | + | -12.8
O=C(O)c1ccc2c(=O)n3cc(C(=O)c4ccccc4O)cc(Cl)c3nc2c1 | i | / | -1.03 | -0.39 | / | -17.9
CC(C)S(=O)(=O)c1csc(NC(=O)Nc2cc(Cl)ccc2Cl)c1Cl | i | / | -0.29 | -1.85 | / | -9.0
C(=C\c1ccco1)/C1=NN(c2ccccc2)C(c2ccco2)C1 (stereo not given) | ? | -115.4 | -0.221 | 0.09 | i | -17.0
Cc1ccc(S(=O)(=O)ON2C(=O)c3ccccc3C2=O)c(C)c1 | i | 8.8 | -4.81* | 0.28 | i | -10.7
O=C(Nc1ccc([N+](=O)[O-])cc1)Nc1ccc(OC(F)F)c(Cl)c1 | i | 44.8 | 0.67 | ? | + | -6.9
CCN(Cc1ccncc1)C(=O)c1ccccc1NS(=O)(=O)c1ccc(F)cc1 | i | 50.0 | -0.31 | 0.96 | i | -20.6
Cc1ccc2nc(-c3cccc(N)c3)[nH]c2c1 | i | 80.0* | -0.414 | / | i | -13.3
SMILES | HSV replic up | INS promoter inh | Dynein cargo inh | Ins promoter up | Autophagy HCS | Furin inhibitor
Cc1ccc(S(=O)(=O)NCCC(=O)N2CCN(Cc3ccccc3)CC2)cc1 | i | -9.4 | -0.0409 | -0.38 | i | -19.3
O=C(/C=C/c1ccccc1Cl)c1ccc(O)cc1 | i | / | -1.11 | -0.02 | / | -22.1
c1ccc(CN2CCN(c3nc(N4CCOCC4)c4ccccc4n3)CC2)cc1 | i | 13.3 | 0.18 | / | + | -9.0
CCCCCCCCCOC(=O)C[n+]1csc(CCO)c1C | ? | 16.7 | -0.384 | -0.48 | i | -13.9
O=C(CSc1nnc(CNC(=O)c2ccco2)o1)Nc1nc2ccccc2s1 | i | 50.0 | 1.65 | 0.65 | i | -8.7
CSc1ccc(NC(=O)N2CC=C(n3c(=O)[nH]c4ccccc43)CC2)cc1 | i | 64.3* | 0.0538 | -0.41 | i | -9.1
COc1ccc(CCN2C(=O)CS/C2=N\NC(=O)c2cccs2)cc1OC | i | 23.5 | -0.645 | / | i | -14.7

Source: PubChem BioAssay (several laboratories)
